Experimental data of several laboratories.
Compare with care: the assays were run in different laboratories.
SLC22A11: Solute carrier family 22 member 11 (SLC22A11, Homo sapiens, UniProt Q9NSA0)
CD209: CD209 antigen (CD209, Homo sapiens, UniProt Q9NNX6)
RIOK1: Serine/threonine-protein kinase RIO1 (RIOK1, Homo sapiens, UniProt Q9BRS2)

`COc1ccc2oc(-c3ccc4nc(N)oc4c3)c/c(=N\c3ccccc3NC(=O)CCN)c2c1` has a remaining binding of 106% (Transient receptor potential cation channel subfamily M member 7 (TRPM7, Homo sapiens, UniProt Q96QT4); binding; 1 µM).
`CCCCC1C(=O)N(c2ccccc2)N(c2ccccc2)C1=O` gave an inhibition of 82.7% (SLC22A11; transporter uptake, inhibitor; 25 µM).
The inhibition of `Cc1cc(O)c(-c2ccc([C@@H](C)CN(C)C)cc2)c2c1[nH]c(=O)c1sccc12` is reported as 0.327% (Receptor-interacting serine/threonine-protein kinase 4 (RIPK4, Homo sapiens, UniProt P57078); enzyme activity, inhibitor; 0.1 µM).
With `C[C@@H]1CC(=O)NN=C1c1ccc(NN=C(C#N)C#N)cc1` the inhibition was 76.1% (SLC22A11; transporter uptake, inhibitor; 25 µM).
The inhibition of `CCN1/C(=C/C(C)=O)Sc2ccc(F)cc21` is reported as 0.37% (Delta-type opioid receptor (OPRD1, Homo sapiens, UniProt P41143); ligand displacement, radioligand; 10 µM).
With `COc1c(Nc2cc(C(F)(F)F)cc(C(F)(F)F)c2)c(=O)c1=O` the kinact/KI was 0.916 M⁻¹ s⁻¹ (CD209; cell-free assay, inhibitor; pH 7.4).
For `C#Cc1cc(-c2cc(Nc3nc(N[C@@H](C)c4ccc(F)cn4)ncc3Cl)n[nH]2)ccc1C=O`, the inhibition was 97.4% (Serine/threonine-protein kinase SIK2 (SIK2, Homo sapiens, UniProt Q9H0K1); enzyme activity, inhibitor; 0.2 µM).
`CCCCC1=NC2(CCCC2)C(=O)N1Cc1ccc(-c2ccccc2-c2nnn[nH]2)cc1` gave an inhibition of 50 to 90% (SLC22A11; transporter uptake, inhibitor; 25 µM).
With `C[C@]1(O)CCCN(c2nc(Nc3ccc(S(=O)(=O)N[C@H]4CC[C@H](CN5CCN(c6ccc(C7CCC(=O)NC7=O)cc6F)CC5)CC4)cc3F)ncc2C(F)(F)F)C1` (stereo partly drawn) the remaining binding was 34% (STE20-like serine/threonine-protein kinase (SLK, Homo sapiens, UniProt Q9H2G2); binding, competition with immobilised ligand; 1 µM).
For `NC/C(=C\F)COc1cccc(Cn2c(=S)[nH]c(=O)c3[nH]cnc32)c1`, the inhibition was 3.14% (Diamine oxidase [copper-containing] (AOC1, Homo sapiens, UniProt P19801); enzyme activity, inhibitor; 200 pM).
The remaining binding of `CNS(=O)(=O)c1ccc(Nc2ncc(C(F)(F)F)c(N3CCC[C@](C)(O)C3)n2)c(C)c1` is reported as 99% (RIOK1; binding, competition with immobilised ligand; 1 µM).
With `O=C(ON1C(=O)CCC1=O)c1cc(C(F)(F)F)cc(C(F)(F)F)c1` the kinact/KI was 91.7 M⁻¹ s⁻¹ (CD209; cell-free assay, inhibitor; pH 7.4).
With `CCCCC(=O)Nc1ccc(-c2ccc3ncn(CCC)c(=O)c3c2)cn1` the remaining binding was 100% (RIOK1; binding, competition with immobilised ligand; 0.5 µM).
`Cc1cc(S(=O)(=O)N[C@H]2CC[C@H](CN3CCN(c4ccc(C5CCC(=O)NC5=O)cc4F)CC3)CC2)ccc1Nc1ncc(C(F)(F)F)c(N2CCC[C@](C)(O)C2)n1` (stereo partly drawn) gave a remaining binding of 79% (RIOK1; binding, competition with immobilised ligand; 1 µM).
The inhibition of `CC(C)=CCCC1(C)C=Cc2c(O)c3c(c(CC=C(C)C)c2O1)OC12C(=CCCC1C(C)(C)O[C@@]2(C/C=C(\C)C(=O)O)C(=O)O)C3=O` (stereo partly drawn) is reported as 87.8% (SLC22A11; transporter uptake, inhibitor; 25 µM).
The inhibition of `Cc1cc(F)cc2c(CCC(=O)N[C@@H]3C(=O)NC[C@H]3O)c(-c3ccc(F)cc3)[nH]c12` is reported as 26% (Alpha-2A adrenergic receptor (ADRA2A, Homo sapiens, UniProt P08913); cell-free assay; 10 µM).
For `O=C(N/N=C/c1ccc([N+](=O)[O-])o1)c1cc([N+](=O)[O-])cc([N+](=O)[O-])c1O`, the inhibition was 78.3% (SLC22A11; transporter uptake, inhibitor; 25 µM).
With `C1=C/COCc2cc(ccc2OCCN2CCCC2)Nc2nccc(n2)-c2cccc(c2)COC/1` the remaining signal was 90% (Tyrosine-protein kinase ITK/TSK (ITK, Homo sapiens, UniProt Q08881); cell-free assay; 0.1 µM).
